Laboratory results from ChEMBL document CHEMBL3826910, “Discovery of 3-(5'-Substituted)-Benzimidazole-5-(1-(3,5-dichloropyridin-4-yl)ethoxy)-1H-indazoles as Potent Fibroblast Growth Factor Receptor Inhibitors: Design, Synthesis, and Biological Evaluation” (J Med Chem, 2016).

Tests used:
NCI-H1581 [1] = test: Antiproliferative activity against FGFR1-amplified human NCI-H1581 cells after 72 hrs by CCK8/MTT assay; format: functional, cell-based; conditions: NCI-H1581, 72 h
[2] = target: Vascular endothelial growth factor receptor 2 (Homo sapiens, UniProt P35968); test: Inhibition of recombinant human VEGFR2 using poly (Glu, Tyr) 4:1 as substrate after 60 mins by ELISA
Sequence of Vascular endothelial growth factor receptor 2 (P35968 whole entry): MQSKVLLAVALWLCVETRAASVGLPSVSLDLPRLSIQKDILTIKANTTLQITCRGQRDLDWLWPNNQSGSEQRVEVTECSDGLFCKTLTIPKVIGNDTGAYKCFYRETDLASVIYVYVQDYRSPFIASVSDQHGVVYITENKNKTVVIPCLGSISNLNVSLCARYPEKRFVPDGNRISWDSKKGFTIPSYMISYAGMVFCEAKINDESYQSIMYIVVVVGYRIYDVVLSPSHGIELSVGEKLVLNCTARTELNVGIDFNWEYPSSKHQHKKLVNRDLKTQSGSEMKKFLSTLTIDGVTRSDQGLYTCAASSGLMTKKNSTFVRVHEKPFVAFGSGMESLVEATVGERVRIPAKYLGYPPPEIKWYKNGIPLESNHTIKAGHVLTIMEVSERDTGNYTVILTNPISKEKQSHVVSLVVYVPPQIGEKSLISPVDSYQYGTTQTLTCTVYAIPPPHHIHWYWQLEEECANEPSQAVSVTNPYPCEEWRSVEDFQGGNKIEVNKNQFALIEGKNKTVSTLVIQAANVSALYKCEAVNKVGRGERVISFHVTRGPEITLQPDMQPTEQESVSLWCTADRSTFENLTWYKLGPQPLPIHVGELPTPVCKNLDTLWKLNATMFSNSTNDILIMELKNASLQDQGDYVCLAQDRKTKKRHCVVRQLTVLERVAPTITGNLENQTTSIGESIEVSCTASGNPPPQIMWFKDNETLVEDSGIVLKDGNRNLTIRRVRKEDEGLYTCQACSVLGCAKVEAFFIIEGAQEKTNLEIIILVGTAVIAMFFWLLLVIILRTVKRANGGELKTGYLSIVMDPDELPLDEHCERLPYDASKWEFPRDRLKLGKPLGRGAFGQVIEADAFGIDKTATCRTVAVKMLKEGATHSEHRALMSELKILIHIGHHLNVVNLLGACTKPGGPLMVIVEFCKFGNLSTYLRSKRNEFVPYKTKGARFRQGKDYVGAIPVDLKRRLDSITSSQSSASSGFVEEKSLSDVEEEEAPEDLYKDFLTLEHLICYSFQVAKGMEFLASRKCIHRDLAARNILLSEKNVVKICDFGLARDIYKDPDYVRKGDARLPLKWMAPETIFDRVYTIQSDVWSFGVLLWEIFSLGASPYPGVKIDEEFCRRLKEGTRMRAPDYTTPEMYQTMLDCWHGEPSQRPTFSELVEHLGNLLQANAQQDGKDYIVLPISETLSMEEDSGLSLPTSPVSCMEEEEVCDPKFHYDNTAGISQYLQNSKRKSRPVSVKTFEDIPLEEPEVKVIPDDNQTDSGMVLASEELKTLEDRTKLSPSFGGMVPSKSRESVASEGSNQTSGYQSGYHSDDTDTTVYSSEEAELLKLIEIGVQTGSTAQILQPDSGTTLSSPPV

cells [3] = conditions: Homo sapiens, SNU-16, 72 h
NCI-H1581 [4] = test: Antitumor activity against human NCI-H1581 cells xenografted in nude mouse assessed as tumor growth inhibition at 20 mg/kg administered as qd for 21 days measured on day 21 post last dose relative to vehicle-treated control; format: functional; conditions: NCI-H1581, 504 h, read-out: TGI
cells [5] = conditions: Homo sapiens, KG-1, 72 h
cells [6] = conditions: Homo sapiens, RT-112, 72 h
[7] = target: Fibroblast growth factor receptor 1 (Homo sapiens, UniProt P11362); test: Inhibition of recombinant human FGFR1 using poly (Glu, Tyr) 4:1 as substrate after 60 mins by ELISA
Sequence of Fibroblast growth factor receptor 1 (P11362 whole entry): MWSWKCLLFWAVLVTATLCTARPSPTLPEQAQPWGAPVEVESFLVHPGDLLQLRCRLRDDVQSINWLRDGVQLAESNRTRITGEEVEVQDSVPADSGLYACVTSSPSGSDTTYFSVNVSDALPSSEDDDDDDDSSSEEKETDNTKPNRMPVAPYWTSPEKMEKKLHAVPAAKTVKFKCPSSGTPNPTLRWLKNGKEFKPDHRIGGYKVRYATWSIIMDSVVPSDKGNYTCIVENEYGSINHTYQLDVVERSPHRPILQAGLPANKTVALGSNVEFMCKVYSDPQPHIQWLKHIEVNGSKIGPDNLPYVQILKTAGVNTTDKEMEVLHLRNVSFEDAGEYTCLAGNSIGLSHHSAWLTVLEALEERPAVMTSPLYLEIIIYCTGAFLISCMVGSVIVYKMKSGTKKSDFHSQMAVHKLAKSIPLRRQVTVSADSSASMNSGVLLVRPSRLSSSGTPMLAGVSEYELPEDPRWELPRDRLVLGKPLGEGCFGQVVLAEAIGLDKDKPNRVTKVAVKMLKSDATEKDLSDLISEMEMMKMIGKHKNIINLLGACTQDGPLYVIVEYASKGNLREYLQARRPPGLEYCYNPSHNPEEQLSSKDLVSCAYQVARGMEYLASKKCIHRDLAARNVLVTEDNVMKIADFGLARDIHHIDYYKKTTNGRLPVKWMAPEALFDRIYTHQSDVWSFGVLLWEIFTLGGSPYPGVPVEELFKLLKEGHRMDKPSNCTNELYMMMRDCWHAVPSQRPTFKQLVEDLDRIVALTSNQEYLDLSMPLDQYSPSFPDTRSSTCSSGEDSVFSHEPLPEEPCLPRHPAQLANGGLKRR

[8] = Volume of distribution at steady state in Sprague-Dawley rat at 1 mg/kg, iv; format: ADME, organism-based; conditions: in vivo, read-out: Vdss
[9] = Tmax in Sprague-Dawley rat at 5 mg/kg, po; format: ADME, organism-based; conditions: in vivo
In short: (§1)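 Male SD rats (n = 3) dosed orally by gavage at 5 mg/kg as a suspension in 0.5% CMC-Na. Quantified by LC-MS/MS. An IV arm (1 mg/kg) was run in parallel.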

[10] = Cmax in Sprague-Dawley rat at 1 mg/kg, iv; format: ADME, organism-based; parameters: dose 1 mg/kg, route intravenous; conditions: in vivo
[11] = Cmax in Sprague-Dawley rat at 5 mg/kg, po; format: ADME, organism-based; parameters: dose 5 mg/kg, route oral; conditions: in vivo; in short: as §1
[12] = Half life in Sprague-Dawley rat at 1 mg/kg, iv; format: ADME, organism-based; conditions: in vivo
[13] = AUC (0 to infinity) in Sprague-Dawley rat at 1 mg/kg, iv; format: ADME, organism-based; parameters: dose 1 mg/kg, time infinity, route intravenous; conditions: in vivo
[14] = AUC (0 to infinity) in Sprague-Dawley rat at 5 mg/kg, po; format: ADME, organism-based; parameters: dose 5 mg/kg, route oral, time infinity; conditions: in vivo; in short: as §1
[15] = Oral bioavailability in Sprague-Dawley rat at 5 mg/kg; format: ADME, organism-based; conditions: in vivo; in short: as §1
[16] = Clearance in Sprague-Dawley rat at 1 mg/kg, iv; format: ADME, organism-based; conditions: in vivo

SMILES	IC50 (NCI-H1581 [1])	also measured
CC(Oc1ccc2[nH]nc(-c3nc4cc(F)ccc4[nH]3)c2c1)c1c(Cl)cncc1Cl (stereo not drawn)	582 nM	–
COCCNc1ccc2[nH]c(-c3n[nH]c4ccc(OC(C)c5c(Cl)cncc5Cl)cc34)nc2c1 (stereo not drawn)	1.2 nM	–
CC(Oc1ccc2[nH]nc(-c3nc4cc(CCO)ccc4[nH]3)c2c1)c1c(Cl)cncc1Cl (stereo not drawn)	3.3 nM	IC50 [2]: 12.6 nM
CCN1CCN(c2ccc3[nH]c(-c4n[nH]c5ccc(OC(C)c6c(Cl)cncc6Cl)cc45)nc3c2)CC1 (stereo not drawn)	5.9 nM	–
CC(Oc1ccc2[nH]nc(-c3nc4cc(N5CCCCC5)ccc4[nH]3)c2c1)c1c(Cl)cncc1Cl (stereo not drawn)	14.1 nM	–
COc1ccc2[nH]c(-c3n[nH]c4ccc(OC(C)c5c(Cl)cncc5Cl)cc34)nc2c1 (stereo not drawn)	315 nM	–
CC(Oc1ccc2[nH]nc(-c3nc4ccccc4[nH]3)c2c1)c1c(Cl)cncc1Cl (stereo not drawn)	403 nM	–
Clc1cnccc1COc1ccc2[nH]nc(-c3nc4cc(N5CCCCC5)ccc4[nH]3)c2c1	3070 nM	–
COc1cc(CCc2cc(NC(=O)c3ccc(N4C[C@@H](C)N[C@@H](C)C4)cc3)n[nH]2)cc(OC)c1 [FEXAGRATINIB]	92.1 nM	IC50 (cells [3]): 13.4 nM; inhibition in vivo at 20 mg/kg (NCI-H1581 [4]): 73.9%; IC50 (cells [5]): 6.4 nM; IC50 (cells [6]): 88.4 nM
CNc1ccc2[nH]c(-c3n[nH]c4ccc(OC(C)c5c(Cl)cncc5Cl)cc34)nc2c1 (stereo not drawn)	5.5 nM	–
CC(Oc1ccc2[nH]nc(-c3nc4cc(N5C[C@@H](C)N[C@@H](C)C5)ccc4[nH]3)c2c1)c1c(Cl)cncc1Cl (stereo partly drawn)	1.9 nM	IC50 [2]: 9 nM
Clc1cncc(Cl)c1COc1ccc2[nH]nc(-c3nc4cc(N5CCCCC5)ccc4[nH]3)c2c1	159 nM	–
c1cncc(COc2ccc3[nH]nc(-c4nc5cc(N6CCCCC6)ccc5[nH]4)c3c2)c1	1860 nM	–
C[C@H](Oc1ccc2[nH]nc(-c3nc4cc(CCO)ccc4[nH]3)c2c1)c1c(Cl)cncc1Cl	> 100 nM	–
c1cc(COc2ccc3[nH]nc(-c4nc5cc(N6CCCCC6)ccc5[nH]4)c3c2)ccn1	5020 nM	–
CC(Oc1ccc2[nH]nc(-c3nc4cc(N5CCC(N6CCCCC6)CC5)ccc4[nH]3)c2c1)c1c(Cl)cncc1Cl (stereo not drawn)	10.3 nM	–
c1ccc(COc2ccc3[nH]nc(-c4nc5cc(N6CCCCC6)ccc5[nH]4)c3c2)nc1	1230 nM	–
CC(Oc1ccc2[nH]nc(-c3nc4cc(N5CCCCC5)ccc4[nH]3)c2c1)c1c(Cl)ccnc1Cl (stereo not drawn)	30.8 nM	–

SMILES	IC50 (NCI-H1581 [1])	also measured
CC(Oc1ccc2[nH]nc(-c3nc4c(N5CCCCC5)cccc4[nH]3)c2c1)c1c(Cl)cncc1Cl (stereo not drawn)	–	IC50 [7]: > 1000 nM
CC(Oc1ccc2[nH]nc(-c3nc4ccccc4s3)c2c1)c1c(Cl)cncc1Cl (stereo not drawn)	> 10000 nM	–
CC(Oc1ccc2[nH]nc(-c3nc4cc(NCCN(C)C)ccc4[nH]3)c2c1)c1c(Cl)cncc1Cl (stereo not drawn)	1.1 nM	–
Cc1cccc2[nH]c(-c3n[nH]c4ccc(OC(C)c5c(Cl)cncc5Cl)cc34)nc12 (stereo not drawn)	> 10000 nM	–
CCC(Oc1ccc2[nH]nc(-c3nc4cc(N5CCCCC5)ccc4[nH]3)c2c1)c1c(Cl)cncc1Cl (stereo not drawn)	380 nM	–
C[C@@H](Oc1ccc2[nH]nc(/C=C/c3cnn(CCO)c3)c2c1)c1c(Cl)cncc1Cl [LY-2874455]	< 0.5 nM	IC50 [2]: 5.8 nM
CC(Oc1ccc2[nH]nc(-c3nc4ccccc4o3)c2c1)c1c(Cl)cncc1Cl (stereo not drawn)	3040 nM	–
C[C@@H](Oc1ccc2[nH]nc(-c3nc4cc(CCO)ccc4[nH]3)c2c1)c1c(Cl)cncc1Cl	1.4 nM	Vd [8]: 17.6 L/kg; Tmax [9]: 0.8 h; Cmax [10]: 735 ng/mL; Cmax [11]: 195 ng/mL; half-life [12]: 7.3 h; AUC(0-inf) [13]: 582 ng·h/mL; AUC(0-inf) [14]: 664 ng·h/mL; bioavailability [15]: 22%; clearance [16]: 28.3 mL/min/kg
Fc1ccc2c(-c3nc4cc(N5CCC(N6CCCCC6)CC5)ccc4[nH]3)[nH]nc2c1	749 nM	IC50 [7]: 20.3 nM; IC50 [2]: 16.4 nM
CC(Oc1ccc2[nH]nc(-c3nc4cc(N5CCCN(C)CC5)ccc4[nH]3)c2c1)c1c(Cl)cncc1Cl (stereo not drawn)	8.1 nM	–
CC(Oc1ccc2[nH]nc(-c3nc4cc(N5CCOCC5)ccc4[nH]3)c2c1)c1c(Cl)cncc1Cl (stereo not drawn)	2.2 nM	–
CC(Oc1ccc2[nH]nc(-c3nc4cc(N5CCN(C)CC5)ccc4[nH]3)c2c1)c1c(Cl)cncc1Cl (stereo not drawn)	1 nM	IC50 [7]: 1 nM; IC50 [2]: 8 nM
CC(Oc1ccc2[nH]nc(-c3nc4cc(C5CCN(C)CC5)ccc4[nH]3)c2c1)c1c(Cl)cncc1Cl (stereo not drawn)	1.6 nM	IC50 [2]: 7.8 nM
C[C@H](Oc1ccc2[nH]nc(-c3nc4cc(N5CCN(C)CC5)ccc4[nH]3)c2c1)c1c(Cl)cncc1Cl	130 nM	IC50 [7]: 9.4 nM
CC(Oc1ccc2[nH]nc(-c3nc4cc(N(C)C(=O)CN(C)C)ccc4[nH]3)c2c1)c1c(Cl)cncc1Cl (stereo not drawn)	0.8 nM	IC50 [2]: 2.5 nM
CC(Oc1ccc2[nH]nc(-c3cc4ccccc4[nH]3)c2c1)c1c(Cl)cncc1Cl (stereo not drawn)	817 nM	–
Cc1ccc2[nH]c(-c3n[nH]c4ccc(OC(C)c5c(Cl)cncc5Cl)cc34)nc2c1 (stereo not drawn)	922 nM	–
